# An excerpt weighted towards active compounds, which were near 3.1% of everything screened.
# HSP90 inh – HSP90 refolding inhibition in rabbit reticulocyte lysate | luciferase refolding luminescence, 3 h | inhibition, % at 5.6 µM | 290,000 tested, 0.91% active;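 active = inhibition above the screen-wide mean plus 3 SD, computed separately per campaign, cut at about 16% in these data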;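 note: 0% = DMSO wells and 100% = 60 µM geldanamycin wells; inhibitors lower the luminescence because luciferase stays unfolded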
# Hsp70 act – switches on Hsp70 transcription | HeLa Hsp70 promoter luciferase reporter, luminescence; scaled: vehicle 0, proteasome-inhibitor control 100% | activation, % at 10 µM | 200,000 tested, 0.04% active;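 active = activation above the mean across all tested compounds plus 3 SD, cutoff set per campaign, cut at about 5.5% in these data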;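 note: 100% = MG132 at 30 µM as the positive control and 0% = DMSO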
# TbHK1 inh – blocks Trypanosoma brucei hexokinase 1 activity; inhibition, % at 10 µM; 220,000 tested, 0.11% active; recombinant TbHK1, G6PDH-coupled NADH A340; AID 1430;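 active = inhibition of 50% or more in the single-dose primary screen; inactive = inhibition below 50%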
# HSF1 inh – HSF1 inhibition | 300,000 tested, 0.77% active | activity change, negative = inhibition, % at 7.5 µM (by protocol) | NIH3T3-HGL HSE-luciferase, MG132-induced, luminescence 8 h; hits give low values;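 active = more than half of replicate wells show activity change below -50%, luminescence cut by over half; inconclusive = some wells, but at most half, below -50%; inactive = no replicate well below -50%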;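 note: luciferase reports HSF-1 transcriptional activity via heat shock element; 0% = median of DMSO wells and -100% = zero luminescence signal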
# HSF1 activator – increases HSF-1 driven luciferase reporter signal; activation, % at 9 µM; 300,000 tested, 1.7% active; NIH3T3-HGL HSF-1 luciferase reporter, MG132, 8 h; 100% = twice DMSO control signal;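 active = mean replicate activation of at least 50% with a set share of replicates each reaching 50%; inconclusive = only one of those two conditions met; inactive = mean below 50% and too few replicates reaching it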;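 note: 0% = median of the neutral control wells and 100% = twice that signal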
# HKDC1 inh – blocks human hexokinase HKDC1 activity. Q2TB90. inhibition, % at 20 µM. 340,000 tested, 0.16% active. recombinant HKDC1, G6PDH/diaphorase resazurin coupled fluorescence;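 active = inhibition above about 35% when tested at 20 µM, limit read from the data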;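 note: plate controls were DMSO wells with enzyme for no effect and DMSO wells lacking enzyme for full effect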
#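 Assay system: recombinant HKDC1 hexokinase; detection: coupled resazurin fluorescence, excitation 525 nm, emission 613 nm; benchmarks: DMSO-plus-enzyme-mix negative control, buffer-substituted positive control; compound dosing: single 20 µM dose; schedule: 90 min at room temperature in dark; also added: glucose plus 1 mM ATP as hexokinase substrates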
# HSP90 confirm – HSP90 inhibition, confirmation assay; inhibition, % at 5.9 µM; rabbit reticulocyte lysate, luciferase refolding luminescence, 3 h; shares compounds with HSP90 inh; 2,300 tested, 64% active; AID 1846; in the data active = inhibition above about 18%;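 note: 0% = vehicle wells and 100% = reference inhibitor wells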
# luciferase ctr – firefly luciferase inhibition, HSP90 counter-screen; shares compounds with HSP90 inh; purified native firefly luciferase, luminescence; inhibition, % at 5.9 µM; 2,300 tested, 48% active;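 active = inhibition above the mean inhibition of all tested sample wells plus 3 SD, cut at about 10% in these data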;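 note: 0% = DMSO with luciferase and 100% = wells lacking luciferase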
# Target sequence (P08659 whole entry, looked up): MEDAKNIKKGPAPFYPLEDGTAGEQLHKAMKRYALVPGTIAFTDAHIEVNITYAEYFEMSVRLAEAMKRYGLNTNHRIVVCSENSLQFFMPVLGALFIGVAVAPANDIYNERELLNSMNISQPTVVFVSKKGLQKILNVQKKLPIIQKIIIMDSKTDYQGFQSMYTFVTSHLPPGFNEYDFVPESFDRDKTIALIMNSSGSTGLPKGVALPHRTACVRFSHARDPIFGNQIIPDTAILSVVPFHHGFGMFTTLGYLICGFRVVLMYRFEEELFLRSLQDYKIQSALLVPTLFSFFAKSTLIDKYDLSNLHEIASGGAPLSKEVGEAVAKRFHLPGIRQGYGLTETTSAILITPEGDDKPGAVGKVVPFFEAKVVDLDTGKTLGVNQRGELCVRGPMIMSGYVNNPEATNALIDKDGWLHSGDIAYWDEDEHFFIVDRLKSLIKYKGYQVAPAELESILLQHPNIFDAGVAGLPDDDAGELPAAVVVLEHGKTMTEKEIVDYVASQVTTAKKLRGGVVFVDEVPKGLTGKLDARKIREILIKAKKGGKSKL
# Starred values were filed as active, the others as inactive; ? = inconclusive; · = no result shown.
SMILES,HSP90 inh,Hsp70 act,TbHK1 inh,HSF1 inh,HSF1 activator,HKDC1 inh,HSP90 confirm,luciferase ctr
O=C(CSc1nnc(Cc2ccccc2)n1Cc1ccccc1)NCc1ccco1,12,0,7,22,40,3,·,·
O=C(c1cc(-c2ccc(Cl)cc2Cl)on1)N1CCOCC1,30*,0,-3,11,31,-4,46*,43*
S=C(N/N=C1\CCc2ccccc21)NC1CCCCC1,26*,0,-7,-55*,-64,-7,34*,0
CCCNC(=O)c1ccc(N2CCC3(CC2)CC(c2cccc(Br)c2)=NO3)c([N+](=O)[O-])c1,1,·,·,4,-3,-3,·,·
CCN(CC)C(=O)c1[nH]cnc1C(=O)NCc1ccccc1,·,·,·,·,·,-6,·,·
COC(=O)c1ccc(NC(=O)C[n+]2ccccc2C)cc1,20*,·,·,-1,-1,3,1,-4
CCC(C)NC(=O)CN(C1CCCCC1)S(=O)(=O)c1ccc(F)cc1 (configuration not stated),-1,·,·,0,-3,-8,·,·
CC(=O)N(C)/C=C1\Sc2ccccc2C1=O,36*,0,-2,-6,-5,3,-2,-13
C=CCN1C(=O)/C(=C\c2ccc(Oc3nc(N4CCOCC4)nc(N4CCOCC4)n3)c(OC)c2)SC1=S,39*,0,-7,-6,-9,-4,10,0
COc1ccc(C(=O)N[C@H](C(=O)OCCCOC(=O)[C@@H](NC(=O)c2ccc(OC)cc2)C(C)C)C(C)C)cc1,·,·,·,·,·,-5,·,·
O=C(COc1ccc(S(=O)(=O)N2CCOCC2)cc1)Nc1ccccc1Cl,-4,·,·,-1,8,5,·,·
CC(C)c1ccc(OCc2ccc(C(=O)NN3CCN(C)CC3)o2)cc1,19*,0,-1,32,37,-15,18*,-13
O=C(CCN1C(=O)/C(=C/c2cccs2)SC1=S)Nc1ccc(O)cc1,0,·,·,11,15,-4,·,·
Cc1ccccc1-c1cc(C(=O)NCc2cccc(Br)c2)nn1CC1CC(c2cccc([N+](=O)[O-])c2)=NO1 (configuration not stated),·,·,·,·,·,-3,·,·
CC(C)CNC(=O)c1cc(-c2ccc3c(c2)OCO3)on1,31*,·,·,24,7,-6,38*,24*
COc1cccc(NC(=O)c2ccc3c(c2)OCCO3)c1,45*,·,·,5,27,5,55*,40*
Cc1ccc2c(COC(=O)c3ccc(NC(=O)CC#N)cc3)cc(=O)oc2c1C,19*,·,·,19,56*,-3,22*,-6
COc1ccc(NC(=O)OC(CN2CCCCC2)C(F)(F)F)cc1 (configuration not stated),18*,0,3,-3,5,0,-4,-10
CCOC(=O)c1ccc(-c2ccc(C=O)o2)cc1,30*,·,-74,26,33,-1,52*,-13
CN(C)c1ccc(-c2nc3ccccc3n2C)cc1,28*,0,-36,3,24,5,64*,53*
Cc1ccc(NC(=S)c2nc3ccccc3s2)cc1,23*,0,3,-65*,-70,-4,42*,26*
c1ccc(-n2cnc3cc(NCc4cccs4)ccc32)cc1,51*,0,3,-67*,-69,4,63*,61*
O=C(COc1ccc(CO)cc1)Nc1ccc(F)cc1,-2,0,2,9,23,-3,·,·
COC(=O)c1ccc(Cn2nc(C)cc2C)cc1,24*,1,-1,0,-2,-1,8,-9
COCCNc1c(-c2cc3ccc(C)c(C)c3[nH]c2=O)nc2ccccn12,21*,1,-19,23,43,2,-7,-15
SMILES,HSP90 inh,Hsp70 act,TbHK1 inh,HSF1 inh,HSF1 activator,HKDC1 inh,HSP90 confirm,luciferase ctr
CC(C)Oc1ccc(S(=O)(=O)N2CCOCC2)cc1NC(=O)C1=NN(c2ccccc2)C(=O)CC1,·,·,·,·,·,6,·,·
COCCN(CCOC)c1ncnc2c1cnn2-c1ccccc1,·,·,-6,4,10,6,·,·
Cc1ccc(C(=O)CSc2nnc3ccccn23)c(C)c1,12,0,-4,11,22,-1,·,·
Cc1ccc2cc(NC(=O)c3ccccc3)ccc2n1,18*,·,·,24,38,5,15,-3
O=C(COc1ccc2c(c1)CCC2)NCc1ccccc1,-9,0,-3,-1,-4,-1,·,·
Cc1cc(C)c2nc(N3CCC(C(=O)NCCCN4CC(C)CC(C)C4)CC3)sc2c1 (configuration not stated),31*,0,3,-31,-37,13,40*,6
N/C(=N\OC(=O)c1cccc(F)c1)c1ccccc1,-2,0,0,13,37,1,·,·
COc1ccc(OCc2cc(C(=O)O)c(C)o2)cc1,55*,·,2,5,16,·,63*,28*
COc1ccc(-c2cc(C(F)F)n3ncc(C(=O)Nc4ccc(C(=O)N5CCOCC5)cc4)c3n2)cc1,1,0,-17,3,-1,5,·,·
O=C1c2cccc3cccc(c23)C(=O)N1OS(=O)(=O)c1ccc(Br)cc1,-1,0,-4,10,22,7,·,·
CSc1ccc(/C=C/C(=O)Nc2ccccc2)cc1,23*,-1,-10,·,·,-4,71*,67*
O=C(O)c1cccc(NC(=S)N/N=C/c2ccccn2)c1,35*,0,-11,8,7,-33,61*,49*
CS(=O)(=O)c1ccc(-c2cn3cc(C(=O)O)ccc3n2)cc1,63*,0,-9,-15,-13,-8,75*,3
Nc1nc(SCc2ccc(Cl)cc2Cl)ns1,5,0,0,9,21,-1,·,·
CC(C)C(=O)Nc1ccc(NC(=O)c2cccc3c(Br)cccc23)cc1,0,·,·,6,5,-5,·,·
COC(=O)N1C(=O)[C@](c2ccccc2)(C(C)C)N1C(=O)OC,31*,·,·,14,12,-7,3,-2
CCOc1ccc(NS(=O)(=O)c2cccc(C(=O)N3CCN(C/C=C/c4ccccc4)CC3)c2)cc1,·,·,·,·,·,-3,·,·
